RGS4 pot – RGS4 potentiation or activation; hit rate 0.92% among 310,000; HEK293 M3R/inducible RGS4, carbachol calcium flux Fluo4; active compounds read low; AID 463111; B-score at 10 µM;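 active = B-score of the integrated calcium signal more than 4 SD below the library mean, with starting fluorescence not abnormally high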;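 note: negative B-score means reduced calcium response which marks RGS4 activation or potentiation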
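Material: M3R-expressing HEK293 line, RGS4 induced by doxycycline | Schedule: Overnight RGS4 induction, 30 min dye load 37 °C, 20 min compound RT | Measured by: Fluo4 fluorescence kinetic imaging of calcium | Read-out: Integrated calcium ratio converted to B score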
MrgX1 PAM – human MrgX1 positive allosteric modulation, primary screen | Q96LB2 | MrgX1-HEK293, Fluo-4 calcium flux, FDSS; active compounds read high | B-score at 10 µM | hit rate 0.63% among 310,000;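 active = plate-corrected calcium response at least 3 library SD above typical, normal starting fluorescence, not activating the receptor alone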;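 note: compound read alongside a low EC10 to EC30 dose of BAM8-22 agonist; peak minus trough fluorescence over baseline measured at the second addition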
Target sequence (Q96LB2 whole entry, looked up): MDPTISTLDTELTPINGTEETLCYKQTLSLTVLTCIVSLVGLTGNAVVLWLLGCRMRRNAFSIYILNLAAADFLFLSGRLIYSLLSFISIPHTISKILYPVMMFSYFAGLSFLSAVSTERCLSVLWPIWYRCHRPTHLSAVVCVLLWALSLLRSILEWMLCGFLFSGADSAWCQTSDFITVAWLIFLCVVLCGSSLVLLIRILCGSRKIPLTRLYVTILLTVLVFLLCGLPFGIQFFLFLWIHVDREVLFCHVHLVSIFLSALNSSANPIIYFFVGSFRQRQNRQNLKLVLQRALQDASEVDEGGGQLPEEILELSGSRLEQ
MrgX1 antagonist – blocks BAM8-22 activation of human MrgX1 receptor | Q96LB2 | MRGX1-HEK293 calcium flux, Fluo-4, BAM8-22 antagonism; active compounds read low | B-score at 10 µM | hit rate 1.3% among 310,000 | AID 588676;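 active = calcium-response B-score plate-corrected more than 3 library SD below zero, starting fluorescence within 5 deviations, no agonist response on first addition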;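 note: peak minus trough fluorescence over baseline after final BAM8-22 challenge near maximal dose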
RGS4 inh – inhibitors of human RGS4. P49798. HEK293 M3R/RGS4 inducible, Fluo-4 calcium flux; active compounds read high; triggered by carbachol at its EC20. B-score at 10 µM. hit rate 0.45% among 310,000;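 active = B-score, a plate-corrected calcium signal, over three deviations above library mean, with baseline fluorescence within five deviations of library mean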;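 note: RGS4 expression induced by doxycycline in cells with stable M3 receptor; B-score is computed from the integrated fluorescence ratio over baseline after carbachol; higher B-score means a larger calcium signal and so more RGS4 inhibition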
Target sequence (P49798 whole entry, looked up): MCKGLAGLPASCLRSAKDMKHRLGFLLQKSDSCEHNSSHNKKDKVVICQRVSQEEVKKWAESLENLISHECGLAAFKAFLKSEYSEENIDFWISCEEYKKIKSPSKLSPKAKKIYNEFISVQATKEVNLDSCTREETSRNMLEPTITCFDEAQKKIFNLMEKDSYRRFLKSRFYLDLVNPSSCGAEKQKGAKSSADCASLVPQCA
PHOSPHO1 block – inhibitors of human PHOSPHO1 phosphatase; Q8TCT1; recombinant PHOSPHO1, absorbance phosphatase assay; inhibition, % at 13.3 µM; hit rate 1.1% among 290,000; AID 1565; in the data active = inhibition above about 60%
MrgX1 ag – activates human MrgX1 receptor signaling; hit rate 0.44% among 310,000; Q96LB2; MrgX1-HEK293 cells, Fluo-4 calcium fluorescence, agonist mode; active compounds read high; AID 588627; B-score at 10 µM;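 active = calcium response B-score plate-corrected fluorescence ratio at least 3 library SD, with starting fluorescence B-score inside 5 SD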
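Test system: HEK293 cells stably expressing human MrgX1 receptor; Input: fifteen thousand cells per well; Dosing: compound delivered in addition one of three; Schedule: overnight seeding, then 1 h dark dye loading; Technique: Fluo-4 NW calcium fluorescence; Measure: B-scored fluorescence response ratio; Controls: positive and negative controls per plate.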
RGS4 act valid – RGS4 activation, validation assay; shares compounds with RGS4 pot; HEK293 M3R/RGS4 inducible, carbachol calcium flux Fluo4; inhibition, % at 10 µM; hit rate 89% among 1,100;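 active = inhibition above 3 SD of the buffer control wells, cut at about 41% in these data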;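 note: signal is the integrated peak-minus-minimum Fluo4 fluorescence over baseline ratio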
M3R Ca counter – activity in cells without induced RGS4 expression; shares compounds with RGS4 pot; HEK293 M3R non-induced RGS4, Fluo4 calcium flux; after carbachol challenge at its EC90; inhibition, % at 10 µM; hit rate 82% among 1,100;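 active = inhibition exceeding 3 SD of buffer-only control wells, cut at about 26% in these data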;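 note: percent drop in integrated peak-minus-baseline over baseline Fluo4 ratio after carbachol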
The depositor's hits bear a star; i = inactive; . = not tested or not shown. Compounds with a hit are over-represented: about 4.5% of the library has one in this group of screens.

SMILES	RGS4 pot	MrgX1 PAM	MrgX1 antagonist	RGS4 inh	PHOSPHO1 block	MrgX1 ag	RGS4 act valid	M3R Ca counter
COc1ccc(CCN2C(=O)c3[nH]nc(-c4ccccc4O)c3C2c2cccc(Cl)c2)cc1 (stereo not drawn)	i	i	i	i	-12	i	.	.
CCn1ncc(N(C)N)c(Cl)c1=O	i	i	i	i	20	i	.	.
Cc1ccc(N2C(=O)CSC2c2c(F)cccc2Cl)cc1 (stereo not drawn)	-10*	i	i	i	-9	i	93*	92*
COc1ccc2c(C)c(CCC(=O)NCCCN3CCCC3=O)c(=O)oc2c1C	-8.9*	i	i	i	19	i	0	0
CCOc1ccccc1NC(=O)CSc1nnc(NC(=O)c2ccco2)s1	i	i	i	i	19	i	.	.
COc1cc(CNCc2cccs2)ccc1OCC(=O)NC(C)(C)C	-8*	i	i	i	37	i	46*	84*
CCOC(=O)c1cnc(SCCN2CCOCC2)nc1N	i	i	i	i	39	i	.	.
CN1CCN(/C=N/c2sc3c(c2C#N)CCCCC3)CC1	i	i	i	i	18	i	.	.
CCOc1ccc(NC(=O)CN2CCN(C(=O)C3CCCO3)CC2)cc1 (stereo not drawn)	i	i	i	i	32	i	.	.
CN1C2CCC1CC(NC(=O)CSc1ccc(Cl)cc1)C2 (stereo not drawn)	-9*	i	i	i	33	i	59*	0
COc1ccccc1C(CNC(=O)c1cccc(NS(=O)(=O)c2ccc(C)c(F)c2)c1)N(C)C (stereo not drawn)	-8.4*	i	i	i	.	i	77*	55*
CCc1ccc(NC(=S)NC(=O)c2c(-c3ccccc3Cl)noc2C)cc1	i	i	i	i	28	i	.	.
N#Cc1c(N2CCN(C(=O)c3ccccc3)CC2)nc(-c2ccccc2)c2c1CCCC2	-7.9*	i	i	i	17	i	90*	54*
CC(=O)/C(C(=N)N1CCN(C(c2ccccc2)c2ccccc2)CC1)=C(\C)O	-9.2*	i	i	i	-12	i	81*	84*
CCN(CC)CCCOC(=O)C(c1ccccc1)c1ccccc1	-10*	i	-6.2*	i	24	i	94*	94*
COc1ccc(C(O)(CCN2CCCCC2)C2CCCCC2)cc1 (stereo not drawn)	-10*	i	i	i	36	i	92*	95*
Oc1ccc(C=Nc2cccc3ccccc23)c(O)c1	i	i	i	i	30	i	.	.
CN(C)CCN(C(=O)c1ccc(C(=O)c2ccccc2)cc1)c1nc2cc3c(cc2s1)OCCO3	-9.1*	i	i	i	43	i	90*	74*
Cc1nn(-c2ccccc2)c(Cl)c1C(=O)OCC(=O)NCCc1ccccc1	-8*	i	i	i	36	i	44*	0
Nc1cc(=O)[nH]c(SCC(=O)Nc2ccc(Oc3ccccc3)cc2)n1	-10*	i	i	i	-33	i	0	0
OCC1(CCOc2ccccc2)CCN(CC2=Cc3cc(Cl)ccc3OC2)CC1	-8.7*	i	i	i	5	i	87*	56*
CCCc1cc(=O)oc2cc(C)cc(OCC(=O)NCc3ccccn3)c12	i	i	i	i	27	i	.	.
CCOc1ccc(C(=O)Nc2cccc(C(C)=O)c2)cc1[N+](=O)[O-]	i	i	i	i	22	i	.	.
CC(C)Cn1c2c(c(O)c(C(=O)Nc3nccs3)c1=O)CCCC2	-7.7*	i	i	i	-4	i	74*	41*
Cn1c(C2=C(O)CN(Cc3ccccc3)C2=N)nc2ccccc21	i	i	i	i	15	i	.	.
SMILES	RGS4 pot	MrgX1 PAM	MrgX1 antagonist	RGS4 inh	PHOSPHO1 block	MrgX1 ag	RGS4 act valid	M3R Ca counter
CCC(C)c1ccccc1NC(=O)CN1CCN(C/C=C/c2ccccc2)CC1 (stereo not drawn)	-10*	i	i	i	-10	i	76*	84*
CCOC(=O)C1CCCN(C(=O)c2cc(-c3ccc(C)cc3)nc3ccccc23)C1 (stereo not drawn)	-9.1*	i	i	i	4	i	48*	0
Cc1cccc[n+]1CC(=O)N1c2ccccc2Sc2ccccc21	-14*	i	i	i	12	i	92*	87*
N#Cc1cc2c(nc1S(=O)(=O)Cc1ccccc1)CCCC2	i	i	i	i	-10	i	.	.
Cc1cc(N(C)C)c(C#N)c(N2CCCCC2)n1	i	i	i	i	-2	i	.	.
Fc1ccc(-n2nnnc2-c2cnc(-c3cccs3)nc2C(F)(F)F)cc1	-9.7*	i	i	i	9	i	74*	44*
COc1ccc2c(c1OC)C(=O)OC2C1c2c(cc3c(c2OC)OCO3)CCN1C (stereo not drawn)	i	i	i	i	6	i	.	.
S=c1[nH]nc(Cc2ccccc2)n1-c1cccc2ccccc12	i	i	i	i	-12	i	.	.
O=C(COC(=O)c1cc2ccccc2cc1O)Nc1cccnc1Cl	i	i	i	i	-2	i	.	.
CCc1ccc(C(=O)COC(=O)[C@@H](NC(N)=O)[C@@H](C)CC)cc1	i	i	i	i	15	i	.	.
CN(C)CCCOC(=O)C1c2ccccc2Oc2ccccc21	-8.5*	i	i	i	-50	i	92*	91*
O=C(Oc1ccc(OC(=O)N2CCCCC2)cc1)c1ccccc1	-10*	i	i	i	-18	i	62*	84*
Cc1ccc(S(=O)(=O)N2CCN(C(=O)c3cc4c(C)nn(-c5ccccc5C)c4s3)CC2)cc1	-8.5*	i	i	i	24	i	83*	34*
CCn1c(SCC#N)nc2c(c1=O)C1(CCCC1)Cc1ccccc1-2	-10*	i	i	i	-12	i	69*	84*

From PubChem
